Reference: ChEMBL document CHEMBL3244060, “Methotrexate analogues. 8. Synthesis and biological evaluation of bisamide derivatives as potential prodrugs” (J Med Chem, 1977)
≈ marks a conversion by molar mass, not a printed value.

Assays:
[1] = tested on: CCRF-CEM; experiment: Cytotoxicity against human CCRF-CEM cells assessed as growth inhibition; format: functional; conditions: read-out: ID50 (the source's name)
[2] = tested on: L1210; experiment: Antitumor activity against mouse L1210 cells allografted in mouse assessed as increase in life span at 400 mg/kg, ip qd administered every 3 days for 7 days relative to control; format: functional; conditions: route intraperitoneal
How it was run: (§1)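 L1210 cells (10^5) implanted ip in mice on day 0. Compounds given ip in 10% Tween 80 on days 1, 4 and 7, at doses from 15 to 525 mg/kg. Methotrexate was given as the disodium salt in aqueous solution. Groups had 5 treated and 10-15 control animals. %ILS = 100 × (T − C)/C, where T and C are median survival days of treated and control mice.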

[3] = tested on: L1210; experiment: Antitumor activity against mouse L1210 cells allografted in mouse assessed as median survival time at 150 mg/kg, ip qd administered every 3 days for 7 days; format: functional; conditions: route intraperitoneal
How it was run: (§2)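 Mice were inoculated ip with 10^5 L1210 leukemia cells on day 0. Dosing was ip on days 1, 4 and 7 in 10% Tween 80, with the methotrexate disodium salt in water, over 15–525 mg/kg. Survival was recorded in days as the range and median per group, with 5 treated and 10-15 untreated controls.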

[4] = tested on: L1210; experiment: Antitumor activity against mouse L1210 cells allografted in mouse assessed as increase in life span at 100 mg/kg, ip qd administered every 3 days for 7 days relative to control; format: functional; conditions: route intraperitoneal; how it was run: as §1
[5] = tested on: L1210; experiment: Antitumor activity against mouse L1210 cells allografted in mouse assessed as median survival time at 200 mg/kg, ip qd administered every 3 days for 7 days; format: functional; conditions: route intraperitoneal; how it was run: as §2
[6] = tested on: L1210; experiment: Antitumor activity against mouse L1210 cells allografted in mouse assessed as increase in life span at 150 mg/kg, ip qd administered every 3 days for 7 days relative to control; format: functional; conditions: route intraperitoneal; how it was run: as §1
[7] = tested on: L1210; experiment: Antitumor activity against mouse L1210 cells allografted in mouse assessed as median survival time at 25 mg/kg, ip qd administered every 3 days for 7 days; format: functional; conditions: route intraperitoneal; how it was run: as §2
[8] = tested on: Plasma; experiment: Prodrug conversion in mouse plasma assessed as formation of methotrexate at 100 mg/kg, ip measured after 6 to 24 hrs by TLC analysis; format: ADME, organism-based; design: dose 100 mg/kg, route intraperitoneal; conditions: in vivo
How it was run: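 Normal mice received a single ip dose of 100 mg/kg in 10% Tween 80. One animal was killed at 6 h and one at 24 h. Blood was taken by ocular puncture with a heparinized syringe and the red cells spun down. Plasma 0.2 mL was cooled on ice and diluted with methanol 0.4 mL to precipitate protein, then centrifuged. Analysed by cellulose TLC developed in 0.5 M phosphate buffer pH 7.4.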

[9] = tested on: L1210; experiment: Antitumor activity against mouse L1210 cells allografted in mouse assessed as median survival time at 100 mg/kg, ip qd administered every 3 days for 7 days; format: functional; conditions: route intraperitoneal; how it was run: as §2
[10] = tested on: L1210; experiment: Antitumor activity against mouse L1210 cells allografted in mouse assessed as increase in life span at 50 mg/kg, ip qd administered every 3 days for 7 days relative to control; format: functional; conditions: route intraperitoneal; how it was run: as §1
[11] = tested on: Serum; experiment: Prodrug conversion in rat whole serum assessed as formation of methotrexate at 0.006 g measured up to 24 hrs by TLC analysis; format: ADME
How it was run: (§3)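 Fresh rat serum 0.9 mL plus compound 0.006 g in 0.1 mL Me2SO, incubated at 37 °C with gentle shaking for up to 24 h. Cooled on ice, diluted 1.5-fold with methanol to precipitate protein, centrifuged. Supernatant run on fluorescent cellulose TLC developed with 0.5 M phosphate buffer pH 7.4 to detect parent compound and metabolites.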

[12] = tested on: L1210; experiment: Antitumor activity against mouse L1210 cells allografted in mouse assessed as increase in life span at 200 mg/kg, ip qd administered every 3 days for 7 days relative to control; format: functional; conditions: route intraperitoneal; how it was run: as §1
[13] = tested on: Liver; experiment: Prodrug conversion in mouse liver assessed as formation of methotrexate at 100 mg/kg, ip measured after 6 to 24 hrs by TLC analysis; format: ADME, organism-based; design: dose 100 mg/kg, route intraperitoneal; conditions: in vivo
[14] = tested on: L1210; experiment: Antitumor activity against mouse L1210 cells allografted in mouse assessed as increase in life span at 25 mg/kg, ip qd administered every 3 days for 7 days relative to control; format: functional; conditions: route intraperitoneal; how it was run: as §1
[15] = Cytotoxicity against RBL cells assessed as growth inhibition; format: functional; conditions: Rattus norvegicus, read-out: ID50 (the source's name)
[16] = tested on: L1210; experiment: Antitumor activity against mouse L1210 cells allografted in mouse assessed as median survival time at 400 mg/kg, ip qd administered every 3 days for 7 days; format: functional; conditions: route intraperitoneal; how it was run: as §2
[17] = tested on: L1210; experiment: Antitumor activity against mouse L1210 cells allografted in mouse assessed as median survival time at 50 mg/kg, ip qd administered every 3 days for 7 days; format: functional; conditions: route intraperitoneal; how it was run: as §2
[18] = target: Dihydrofolate reductase (Lactobacillus casei) (UniProt P00381); experiment: Inhibition of methotrexate-resistant Lactobacillus casei ATCC 7469 dihydrofolate reductase; conditions: Lacticaseibacillus casei
[19] = tested on: Serum; experiment: Prodrug conversion in rat whole serum assessed as formation of methotrexate measured after 1 hr by TLC analysis; format: ADME; how it was run: as §3
[20] = tested on: L1210; experiment: Antitumor activity against mouse L1210 cells allografted in mouse assessed as increase in life span at 0.18 mg/kg, sc administered daily up to death started on day 5 post tumor implantation relative to control; format: functional; conditions: 120 h, route subcutaneous

Sequence of Dihydrofolate reductase (Lactobacillus casei) (P00381 whole entry): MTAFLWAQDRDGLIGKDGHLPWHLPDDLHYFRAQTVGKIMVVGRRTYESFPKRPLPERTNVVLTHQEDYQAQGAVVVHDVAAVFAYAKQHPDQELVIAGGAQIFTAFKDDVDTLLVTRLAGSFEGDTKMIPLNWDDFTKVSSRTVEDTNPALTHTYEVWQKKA

In the case of `CN(Cc1cnc2nc(N)nc(N)c2n1)c1ccc(C(=O)N[C@@H](CCC(=O)NCCc2ccccc2)C(=O)NCCc2ccccc2)cc1`, the IC50 [1] is reported as > 10 µg/mL.

With `CN(Cc1cnc2nc(N)nc(N)c2n1)c1ccc(C(=O)N[C@@H](CCC(N)=O)C(N)=O)cc1` the IC50 [1] was > 10 µg/mL.

For `CN(Cc1cnc2nc(N)nc(N)c2n1)c1ccc(C(=O)N[C@@H](CCC(=O)NCc2ccccc2)C(=O)NCc2ccccc2)cc1`, the ILS at 400 mg/kg [2] was -11%, the MST [3] was 15 days and the ILS at 100 mg/kg [4] was 44%. It also gave an MST [5] of 9 days, an ILS at 150 mg/kg [6] of 66% and an MST [7] of 12 days. The Drug metabolism [8] was “metabolite_detected”, the MST [9] was 13 days and the ILS at 50 mg/kg [10] was 44%. The Drug metabolism [11] was “metabolite_notdetected”, the IC50 [1] was 7.6 µg/mL (≈ 12 µM) and the ILS at 200 mg/kg [12] was 0%. For the same compound, the Drug metabolism [13] was “metabolite_detected”, the ILS at 25 mg/kg [14] was 33% and the IC50 [15] was 2.5 µg/mL (≈ 3.95 µM). For the same compound, the MST [16] was 8 days and the MST [17] was 13 days.

For `CN(C)CCNC(=O)CC[C@H](NC(=O)c1ccc(N(C)Cc2cnc3nc(N)nc(N)c3n2)cc1)C(=O)NCCN(C)C`, the IC50 [1] was > 10 µg/mL.

With `CCC(C)NC(=O)CC[C@H](NC(=O)c1ccc(N(C)Cc2cnc3nc(N)nc(N)c3n2)cc1)C(=O)NC(C)CC` (some centres not stated) the IC50 [1] was > 10 µg/mL.

With `CCCCOC(=O)CC[C@H](NC(=O)c1ccc(N(C)Cc2cnc3nc(N)nc(N)c3n2)cc1)C(=O)OCCCC` the IC50 [1] was 0.032 µg/mL (≈ 0.0565 µM), the ID50 [18] was 5 ×10⁻⁷ M and the Drug metabolism [19] was “metabolite_detected”.

With `Nc1nc(N)c2nc(CNc3ccc(C(=O)N[C@@H](CCC(=O)O)C(=O)O)cc3)cnc2n1` [AMINOPTERIN] the ILS at 0.18 mg/kg [20] was 30%.

For `CN(Cc1cnc2nc(N)nc(N)c2n1)c1ccc(C(=O)N[C@@H](CCC(=O)NCCCO)C(=O)NCCCO)cc1`, the IC50 [1] was > 10 µg/mL.

Compound `CCCCCCNC(=O)CC[C@H](NC(=O)c1ccc(N(C)Cc2cnc3nc(N)nc(N)c3n2)cc1)C(=O)NCCCCCC` has an IC50 [1] of 10 µg/mL (≈ 16.1 µM).
